Reference: ChEMBL document CHEMBL2434944, “Novel acetamidothiazole derivatives: synthesis and in vitro anticancer evaluation” (Eur J Med Chem, 2013)

Assays:
[1] = tested on: ACHN; assay: Growth inhibition of human ACHN cells assessed as cell growth at 10^-5 M after 48 hrs by sulforhodamine B assay relative to control; assay type: functional; settings: read-out: Activity
Summary of the method: (§1)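 NCI-60 single-dose screen at 10^-5 M. Cells grown in RPMI 1640 with 5% FBS and 2 mM L-glutamine, plated at 5,000–40,000 cells/well according to doubling time, and preincubated 24 h at 37°C, 5% CO2. Compound dissolved in DMSO and added. Exposure 48 h. Adherent cells fixed with cold TCA (10% final), suspension cells with 16% final TCA. Read-out is 0.4% SRB staining, dye solubilised in 10 mM Tris, absorbance at 515 nm. Percent growth is calculated against the time-zero plate and untreated control.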

[2] = tested on: A498; assay: Growth inhibition of human A498 cells assessed as cell growth at 10^-5 M after 48 hrs by sulforhodamine B assay relative to control; assay type: functional; settings: A498, 48 h, read-out: Activity; summary of the method: as §1
[3] = tested on: 786-0; assay: Growth inhibition of human 786-0 cells assessed as cell growth at 10^-5 M after 48 hrs by sulforhodamine B assay relative to control; assay type: functional; settings: 786-0, 48 h, read-out: Activity; summary of the method: as §1
[4] = tested on: SK-OV-3; assay: Growth inhibition of human SKOV3 cells assessed as cell growth at 10^-5 M after 48 hrs by sulforhodamine B assay relative to control; assay type: functional; settings: SK-OV-3, 48 h, read-out: Activity; summary of the method: as §1
[5] = Growth inhibition of human NCI-ADR-RES cells assessed as cell growth at 10^-5 M after 48 hrs by sulforhodamine B assay relative to control; assay type: functional; settings: read-out: Activity; summary of the method: as §1
[6] = tested on: OVCAR-3; assay: Growth inhibition of human OVCAR3 cells assessed as cell growth at 10^-5 M after 48 hrs by sulforhodamine B assay relative to control; assay type: functional; settings: OVCAR-3, 48 h, read-out: Activity; summary of the method: as §1
[7] = tested on: IGROV-1; assay: Growth inhibition of human IGROV1 cells assessed as cell growth at 10^-5 M after 48 hrs by sulforhodamine B assay relative to control; assay type: functional; settings: IGROV-1, 48 h, read-out: Activity; summary of the method: as §1
[8] = tested on: SK-MEL-5; assay: Growth inhibition of human SK-MEL-5 cells assessed as cell growth at 10^-5 M after 48 hrs by sulforhodamine B assay relative to control; assay type: functional; settings: SK-MEL-5, 48 h, read-out: Activity; summary of the method: as §1
[9] = tested on: Malme-3M; assay: Growth inhibition of human MALME-3M cells assessed as cell growth at 10^-5 M after 48 hrs by sulforhodamine B assay relative to control; assay type: functional; settings: read-out: Activity; summary of the method: as §1
[10] = tested on: SNB-75; assay: Growth inhibition of human SNB75 cells assessed as cell growth at 10^-5 M after 48 hrs by sulforhodamine B assay relative to control; assay type: functional; settings: SNB-75, 48 h, read-out: Activity; summary of the method: as §1
[11] = tested on: SF-539; assay: Growth inhibition of human SF539 cells assessed as cell growth at 10^-5 M after 48 hrs by sulforhodamine B assay relative to control; assay type: functional; settings: SF-539, 48 h, read-out: Activity; summary of the method: as §1
[12] = Growth inhibition of human HCC2998 cells assessed as cell growth at 10^-5 M after 48 hrs by sulforhodamine B assay relative to control; assay type: functional; settings: HCC 2998, 48 h, read-out: Activity; summary of the method: as §1
[13] = tested on: COLO 205; assay: Growth inhibition of human COLO205 cells assessed as cell growth at 10^-5 M after 48 hrs by sulforhodamine B assay relative to control; assay type: functional; settings: COLO 205, 48 h, read-out: Activity; summary of the method: as §1
[14] = tested on: NCI-H460; assay: Growth inhibition of human NCI-H460 cells assessed as cell growth at 10^-5 M after 48 hrs by sulforhodamine B assay relative to control; assay type: functional; settings: NCI-H460, 48 h, read-out: Activity; summary of the method: as §1
[15] = tested on: NCI-H322M; assay: Growth inhibition of human NCI-H322M cells assessed as cell growth at 10^-5 M after 48 hrs by sulforhodamine B assay relative to control; assay type: functional; settings: read-out: Activity; summary of the method: as §1
[16] = tested on: NCI-H23; assay: Growth inhibition of human NCI-H23 cells assessed as cell growth at 10^-5 M after 48 hrs by sulforhodamine B assay relative to control; assay type: functional; settings: NCI-H23, 48 h, read-out: Activity; summary of the method: as §1
[17] = tested on: HOP-62; assay: Growth inhibition of human HOP62 cells assessed as cell growth at 10^-5 M after 48 hrs by sulforhodamine B assay relative to control; assay type: functional; settings: HOP-62, 48 h, read-out: Activity; summary of the method: as §1
[18] = tested on: A549; assay: Growth inhibition of human A549 cells assessed as cell growth at 10^-5 M after 48 hrs by sulforhodamine B assay relative to control; assay type: functional; settings: A549, 48 h, read-out: Activity; summary of the method: as §1
[19] = tested on: SR; assay: Growth inhibition of human SR cells assessed as cell growth at 10^-5 M after 48 hrs by sulforhodamine B assay relative to control; assay type: functional; settings: read-out: Activity
Summary of the method: (§2)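 NCI-60 single-dose screen, 10^-5 M final. Cells grown in RPMI 1640 with 5% FBS and 2 mM L-glutamine, seeded at 5,000–40,000 cells/well by doubling time. Preincubated 24 h at 37°C, 5% CO2. Compound in DMSO, diluted in medium with gentamicin, then 48 h exposure. Fixed with cold TCA, SRB stained, A515 read. Percent growth vs untreated control, time-zero plate corrected.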

[20] = tested on: MOLT-4; assay: Growth inhibition of human MOLT4 cells assessed as cell growth at 10^-5 M after 48 hrs by sulforhodamine B assay relative to control; assay type: functional; settings: MOLT-4, 48 h, read-out: Activity; summary of the method: as §1
[21] = tested on: CCRF-CEM; assay: Growth inhibition of human CCRF-CEM cells assessed as cell growth at 10^-5 M after 48 hrs by sulforhodamine B assay relative to control; assay type: functional; settings: read-out: Activity; summary of the method: as §1
[22] = molecular target: Thymidylate synthase (Homo sapiens, UniProt P04818); assay: Inhibition of human thymidylate synthase
Thymidylate synthase, sequence (P04818 whole entry): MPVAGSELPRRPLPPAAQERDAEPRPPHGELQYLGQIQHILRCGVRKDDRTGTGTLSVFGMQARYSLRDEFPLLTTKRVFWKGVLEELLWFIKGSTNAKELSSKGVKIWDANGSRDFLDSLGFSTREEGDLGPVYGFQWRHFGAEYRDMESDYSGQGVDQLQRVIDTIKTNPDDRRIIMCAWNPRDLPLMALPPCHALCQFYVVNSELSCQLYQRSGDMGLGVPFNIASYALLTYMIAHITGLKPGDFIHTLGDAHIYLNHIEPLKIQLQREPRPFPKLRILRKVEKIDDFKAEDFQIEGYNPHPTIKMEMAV

[23] = molecular target: Epidermal growth factor receptor (Homo sapiens, UniProt P00533); assay: Inhibition of human EGFR
Epidermal growth factor receptor, sequence (P00533 whole entry): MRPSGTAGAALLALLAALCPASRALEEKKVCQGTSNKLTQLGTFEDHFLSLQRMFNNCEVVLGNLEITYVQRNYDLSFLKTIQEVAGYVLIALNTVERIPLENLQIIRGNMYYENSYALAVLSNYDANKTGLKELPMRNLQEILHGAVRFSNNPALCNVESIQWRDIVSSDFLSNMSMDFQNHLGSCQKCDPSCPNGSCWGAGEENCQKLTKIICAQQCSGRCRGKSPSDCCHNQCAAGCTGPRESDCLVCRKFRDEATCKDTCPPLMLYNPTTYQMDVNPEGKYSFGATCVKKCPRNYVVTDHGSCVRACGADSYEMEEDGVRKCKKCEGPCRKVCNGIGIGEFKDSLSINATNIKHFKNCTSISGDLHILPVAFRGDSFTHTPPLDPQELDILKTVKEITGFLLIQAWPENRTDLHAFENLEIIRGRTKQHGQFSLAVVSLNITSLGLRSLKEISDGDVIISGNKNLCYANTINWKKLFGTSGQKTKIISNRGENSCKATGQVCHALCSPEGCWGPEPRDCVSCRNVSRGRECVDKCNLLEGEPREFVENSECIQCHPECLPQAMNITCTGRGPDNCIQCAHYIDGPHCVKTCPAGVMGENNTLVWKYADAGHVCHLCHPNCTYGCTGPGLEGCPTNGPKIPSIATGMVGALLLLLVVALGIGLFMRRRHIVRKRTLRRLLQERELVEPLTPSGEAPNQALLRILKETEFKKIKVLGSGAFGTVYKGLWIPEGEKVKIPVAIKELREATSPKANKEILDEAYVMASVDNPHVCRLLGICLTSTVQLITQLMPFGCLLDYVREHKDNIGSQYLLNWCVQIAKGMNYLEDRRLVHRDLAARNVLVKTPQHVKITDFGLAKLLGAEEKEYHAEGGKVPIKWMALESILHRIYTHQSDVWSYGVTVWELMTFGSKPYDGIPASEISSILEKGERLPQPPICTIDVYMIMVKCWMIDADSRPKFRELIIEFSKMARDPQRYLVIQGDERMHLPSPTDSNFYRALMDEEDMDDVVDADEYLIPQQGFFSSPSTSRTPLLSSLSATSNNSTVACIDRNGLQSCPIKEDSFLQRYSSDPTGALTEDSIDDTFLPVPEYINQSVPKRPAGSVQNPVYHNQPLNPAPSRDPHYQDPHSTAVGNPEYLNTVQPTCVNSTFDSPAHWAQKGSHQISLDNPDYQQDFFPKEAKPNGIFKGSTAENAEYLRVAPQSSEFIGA

[24] = tested on: MDA-MB-468; assay: Growth inhibition of human MDA-MB-468 cells assessed as cell growth at 10^-5 M after 48 hrs by sulforhodamine B assay relative to control; assay type: functional; settings: MDA-MB-468, 48 h, read-out: Activity; summary of the method: as §1
[25] = tested on: MCF7; assay: Growth inhibition of human MCF7 cells assessed as cell growth at 10^-5 M after 48 hrs by sulforhodamine B assay relative to control; assay type: functional; settings: MCF7, 48 h, read-out: Activity; summary of the method: as §1
[26] = tested on: PC-3; assay: Growth inhibition of human PC3 cells assessed as cell growth at 10^-5 M after 48 hrs by sulforhodamine B assay relative to control; assay type: functional; settings: PC-3, 48 h, read-out: Activity; summary of the method: as §1
[27] = tested on: UO-31; assay: Growth inhibition of human UO31 cells assessed as cell growth at 10^-5 M after 48 hrs by sulforhodamine B assay relative to control; assay type: functional; settings: UO-31, 48 h, read-out: Activity; summary of the method: as §2
[28] = tested on: SN12C; assay: Growth inhibition of human SN12C cells assessed as cell growth at 10^-5 M after 48 hrs by sulforhodamine B assay relative to control; assay type: functional; settings: read-out: Activity; summary of the method: as §1
[29] = tested on: RXF 393; assay: Growth inhibition of human RXF393 cells assessed as cell growth at 10^-5 M after 48 hrs by sulforhodamine B assay relative to control; assay type: functional; settings: RXF 393, 48 h, read-out: Activity; summary of the method: as §1

Structure (SMILES) | growth at 10 µM [1] | growth at 10 µM [2] | growth at 10 µM [3] | growth at 10 µM [4] | growth at 10 µM [5] | growth at 10 µM [6] | growth at 10 µM [7] | growth at 10 µM [8] | growth at 10 µM [9] | growth at 10 µM [10] | growth at 10 µM [11] | growth at 10 µM [12] | growth at 10 µM [13] | growth at 10 µM [14] | growth at 10 µM [15] | growth at 10 µM [16] | growth at 10 µM [17] | growth at 10 µM [18] | growth at 10 µM [19] | growth at 10 µM [20] | other results
CC(=O)N1CCN(C(=O)Cn2c(-c3ccc(C)cc3)csc2=N)CC1 | 92.8% | 80.6% | 98.8% | 103% | 93% | 108% | 103% | 92.1% | 121% | 82.3% | 99.9% | 101% | 106% | 103% | 108% | 95.7% | 101% | 83.4% | 81.3% | 73% | growth at 10 µM [21]: 88.2%; Ki [22]: 3.65 µM; Ki [23]: 6.09 µM; growth at 10 µM [24]: 94.3%; growth at 10 µM [25]: 88.9%; growth at 10 µM [26]: 65.2%; growth at 10 µM [27]: 83.1%; growth at 10 µM [28]: 87.4%; growth at 10 µM [29]: 94.8%
CC(=O)N1CCN(C(=O)Cn2c(-c3ccccc3)csc2=N)CC1 | 89.5% | 100% | 103% | 89.4% | 105% | 102% | 95.6% | 90.2% | 141% | 67.7% | 91.6% | 107% | 99.8% | 110% | 94.4% | 98.5% | 85.3% | 96% | 88.7% | 96.2% | growth at 10 µM [21]: 103%; Ki [22]: 10.9 µM; Ki [23]: 16.8 µM; growth at 10 µM [24]: 94.6%; growth at 10 µM [25]: 94.8%; growth at 10 µM [26]: 83.5%; growth at 10 µM [27]: 60.4%; growth at 10 µM [28]: 95.8%; growth at 10 µM [29]: 86.3%
N=c1scc(-c2ccccc2)n1CC(=O)N1CCOCC1 | 88% | 117% | 102% | 92.3% | 105% | 97% | 86.7% | 95.5% | 102% | 59.4% | 98.8% | 104% | 107% | 105% | 97.9% | 95.8% | 90% | 102% | 86.7% | 95.2% | growth at 10 µM [21]: 98.6%; Ki [22]: 6.22 µM; Ki [23]: 55.3 µM; growth at 10 µM [24]: 98.4%; growth at 10 µM [25]: 89.5%; growth at 10 µM [26]: 81.3%; growth at 10 µM [27]: 58%; growth at 10 µM [28]: 101%; growth at 10 µM [29]: 98.7%
N=c1scc(-c2ccc(Cl)cc2)n1CC(=O)N1CCN(c2ccccc2)CC1 | 96.1% | 84.9% | 97.9% | 109% | 98% | 113% | 101% | 91.9% | 107% | 78.4% | 100% | 95.6% | 105% | 101% | 99.8% | 98.3% | 109% | 84.8% | 88% | 87% | growth at 10 µM [21]: 96.2%; Ki [22]: 5.09 µM; Ki [23]: 5.82 µM; growth at 10 µM [24]: 89.8%; growth at 10 µM [25]: 90.8%; growth at 10 µM [26]: 81.8%; growth at 10 µM [27]: 91%; growth at 10 µM [28]: 99.8%; growth at 10 µM [29]: 98.8%
